# Measurements as given in paper PMC6398604 (Journal of medicinal chemistry, 2018).
# Tested on: not listed separately
# Assay: Mouse Blood-Brain Barrier
# Type: in vivo
# Conditions: 10 mg/kg ip, mice
# How it was run: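 Male C57BL/6J mice (8 weeks) were habituated and handled before dosing. Test compound was suspended in 0.1% Tween80, 0.1% silicone antifoam and 1% methylcellulose in water, then given once ip at 10 mg/kg (10 mL/kg). At 5, 15 or 60 min, mice under isoflurane gave cardiac blood (Li-heparin) and were PBS-perfused. Plasma was spun 2000 rpm, 4°C, 15 min. Brain was homogenised in 4x (w/v) PBS pH 7.4 for total levels.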
row,Structure (SMILES),overall exposure in mouse (in words)
1,"CCS(=O)(=O)c1ccc(O)c2ncccc12 [Compound 15, 5-(Ethylsulfonyl)quinoline-8-ol]",low overall exposure
2,"O=S(=O)(c1ccc(O)c2ncccc12)N1CCCC1Cc1ccccc1 (centres unmarked) [Compound 16, 5-((2-Benzylpyrrolidin-1-yl)sulfonyl)quinoline-8-ol]",low overall exposure

# Molecular target: P-glycoprotein (Homo sapiens, UniProt P08183)
# Sequence (P08183 whole entry): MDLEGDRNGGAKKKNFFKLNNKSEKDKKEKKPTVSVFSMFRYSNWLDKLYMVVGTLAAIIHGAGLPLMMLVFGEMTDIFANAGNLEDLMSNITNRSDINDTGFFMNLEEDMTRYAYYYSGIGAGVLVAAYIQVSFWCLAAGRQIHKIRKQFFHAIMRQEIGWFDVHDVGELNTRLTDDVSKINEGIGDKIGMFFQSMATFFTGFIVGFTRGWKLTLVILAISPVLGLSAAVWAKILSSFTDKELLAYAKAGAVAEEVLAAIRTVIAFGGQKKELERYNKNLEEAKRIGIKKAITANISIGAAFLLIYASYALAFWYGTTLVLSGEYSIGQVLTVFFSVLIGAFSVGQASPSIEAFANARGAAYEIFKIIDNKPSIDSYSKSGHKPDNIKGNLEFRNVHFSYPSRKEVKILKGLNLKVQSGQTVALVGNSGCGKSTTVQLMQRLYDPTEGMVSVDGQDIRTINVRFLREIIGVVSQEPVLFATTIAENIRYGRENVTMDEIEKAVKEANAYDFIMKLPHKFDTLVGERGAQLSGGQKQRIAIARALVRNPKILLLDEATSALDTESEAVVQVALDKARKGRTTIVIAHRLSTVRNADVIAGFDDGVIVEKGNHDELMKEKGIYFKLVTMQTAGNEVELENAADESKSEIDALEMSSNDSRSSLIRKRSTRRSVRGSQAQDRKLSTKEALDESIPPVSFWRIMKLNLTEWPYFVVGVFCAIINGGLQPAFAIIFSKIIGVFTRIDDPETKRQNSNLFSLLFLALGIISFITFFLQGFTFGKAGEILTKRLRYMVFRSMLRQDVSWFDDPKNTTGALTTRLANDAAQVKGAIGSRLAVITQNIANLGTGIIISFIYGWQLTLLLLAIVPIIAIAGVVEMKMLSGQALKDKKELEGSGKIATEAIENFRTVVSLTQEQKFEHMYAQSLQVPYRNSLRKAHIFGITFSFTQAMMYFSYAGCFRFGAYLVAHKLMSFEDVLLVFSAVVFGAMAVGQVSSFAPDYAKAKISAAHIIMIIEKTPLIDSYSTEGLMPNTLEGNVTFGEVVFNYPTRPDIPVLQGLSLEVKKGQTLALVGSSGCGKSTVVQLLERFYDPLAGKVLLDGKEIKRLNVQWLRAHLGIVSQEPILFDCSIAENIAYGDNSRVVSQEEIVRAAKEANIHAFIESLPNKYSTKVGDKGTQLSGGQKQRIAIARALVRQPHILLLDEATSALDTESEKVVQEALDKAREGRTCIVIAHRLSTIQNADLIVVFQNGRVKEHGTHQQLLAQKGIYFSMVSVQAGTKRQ
# Assay: P-gp efflux ratio in P-glycoprotein expressing MDCK cells
# Type: in vitro ADME
# Conditions: not given
row,Structure (SMILES),P-gp substrate (in words)
1,"O=S(=O)(c1ccc(F)cc1)c1cc(F)c(O)c2ncccc12 [Compound 20, 7-Fluoro-5-((4-fluorophenyl)sulfonyl)quinolin-8-ol]",not substrates for the transporter
2,"Cc1ccc(S(=O)(=O)c2cc(Cl)c(O)c3ncccc23)cc1 [Compound 22, 7-Chloro-5-tosylquinolin-8-ol]",not substrates for the transporter

# Tested on: not listed separately
# Assay: Rat pharmacokinetics
# Type: in vivo
# Conditions: rat PK studies
row,Structure (SMILES),rat PK profile (in words)
1,"O=S(=O)(c1cc(Cl)c(O)c2ncccc12)C1CCCC1 [Compound 26, 7-Chloro-5-(cyclopentylsulfonyl)quinolin-8-ol]",very low clearance and long half-life
2,"O=S(=O)(c1cc(F)c(O)c2ncccc12)C1CCCC1 [Compound 25, 5-(Cyclopentylsulfonyl)-7-fluoroquinolin-8-ol]",good pharmacokinetics
3,"O=S(=O)(c1cc(F)c(O)c2ncccc12)N1CCCC1 [Compound 28, 7-Fluoro-5-(pyrrolidin-1-ylsulfonyl)quinolin-8-ol]",good pharmacokinetics
4,"O=S(=O)(c1ccc(F)cc1)c1cc(Cl)c(O)c2ncccc12 [Compound 19, 7-Chloro-5-((4-fluorophenyl)sulfonyl)quinolin-8-ol]",very low clearance and long half-life
5,"O=S(=O)(c1cc(Cl)c(O)c2ncccc12)N1CCCC1 [Compound 29, 7-Chloro-5-(pyrrolidin-1-ylsulfonyl)quinolin-8-ol]",very low clearance and long half-life

# Same assay, conditions: rat, plasma, iv, 1 mg/kg
row,Structure (SMILES),clearance [mL/min/kg]
1,"O=S(=O)(c1cc(F)c(O)c2ncccc12)C1CCCC1 [Compound 25, 5-(Cyclopentylsulfonyl)-7-fluoroquinolin-8-ol]",0.62
2,"O=S(=O)(c1ccc(C(F)(F)F)cc1)c1cc(F)c(O)c2ncccc12 [Compound 18, 7-Fluoro-5-((4-(trifluoromethyl)phenyl)sulfonyl)quinolin-8-ol]",13
3,"O=S(=O)(c1cc(F)c(O)c2ncccc12)N1CCCC1 [Compound 28, 7-Fluoro-5-(pyrrolidin-1-ylsulfonyl)quinolin-8-ol]",11
4,"Cc1ccc(S(=O)(=O)c2cc(F)c(O)c3ncccc23)cc1 [Compound 21, 7-Fluoro-5-tosylquinolin-8-ol]",27
5,"O=S(=O)(c1ccc(F)cc1)c1cc(F)c(O)c2ncccc12 [Compound 20, 7-Fluoro-5-((4-fluorophenyl)sulfonyl)quinolin-8-ol]",12
6,"O=S(=O)(c1ccc(F)cc1)c1cc(Cl)c(O)c2ncccc12 [Compound 19, 7-Chloro-5-((4-fluorophenyl)sulfonyl)quinolin-8-ol]",0.31
7,"Cc1ccc(S(=O)(=O)c2cc(Cl)c(O)c3ncccc23)cc1 [Compound 22, 7-Chloro-5-tosylquinolin-8-ol]",25
8,"O=S(=O)(c1ccc(O)c2ncccc12)C1CCCC1 [Compound 11, 5-(Cyclopentylsulfonyl)quinoline-8-ol]",26
9,"O=S(=O)(c1cc(Cl)c(O)c2ncccc12)N1CCCC1 [Compound 29, 7-Chloro-5-(pyrrolidin-1-ylsulfonyl)quinolin-8-ol]",1

# Tested on: not listed separately
# Assay: Non-specific binding to CSF by equilibrium dialysis
# Type: in vitro ADME
# Conditions: pooled rat CSF, 2 μM testing concentration
row,Structure (SMILES),Non-specific binding to CSF (bound)
1,"O=S(=O)(c1cc(F)c(O)c2ncccc12)C1CCCC1 [Compound 25, 5-(Cyclopentylsulfonyl)-7-fluoroquinolin-8-ol]",51–57%
2,"O=S(=O)(c1cc(F)c(O)c2ncccc12)N1CCCC1 [Compound 28, 7-Fluoro-5-(pyrrolidin-1-ylsulfonyl)quinolin-8-ol]",51–57%
3,"O=S(=O)(c1ccc(F)cc1)c1cc(F)c(O)c2ncccc12 [Compound 20, 7-Fluoro-5-((4-fluorophenyl)sulfonyl)quinolin-8-ol]",51–57%

# Molecular target: P-gp (Homo sapiens, UniProt P08183)
# Sequence (P08183 whole entry): as above
# Assay: Transporter susceptibility and inhibitory activity, P-gp
# Type: in vitro ADME
# Conditions: data not shown
row,Structure (SMILES),substrate or inhibitor of P-gp (in words)
1,"O=S(=O)(c1cc(F)c(O)c2ncccc12)N1CCCC1 [Compound 28, 7-Fluoro-5-(pyrrolidin-1-ylsulfonyl)quinolin-8-ol]",not found to be a substrate or an inhibitor

# Tested on: not given
# Assay: not given
# Conditions: cited from earlier work
row,Structure (SMILES),brain penetration (in words)
1,"CCN(CC)C(=O)/C(C#N)=C/c1cc(O)c(O)c([N+](=O)[O-])c1 [Compound 2, entacapone]",negligible brain penetration
2,"Cc1c(Cl)c(C)[n+]([O-])c(Cl)c1-c1noc(-c2cc(O)c(O)c([N+](=O)[O-])c2)n1 [Compound 3, opicapone]",negligible brain penetration
3,"Cc1ccc(C(=O)c2cc(O)c(O)c([N+](=O)[O-])c2)cc1 [Compound 1, tolcapone, reference compound]",low but measurable levels in the brain

# Molecular target: MRP2 (Homo sapiens, UniProt Q92887)
# Sequence (Q92887 whole entry, species assumed): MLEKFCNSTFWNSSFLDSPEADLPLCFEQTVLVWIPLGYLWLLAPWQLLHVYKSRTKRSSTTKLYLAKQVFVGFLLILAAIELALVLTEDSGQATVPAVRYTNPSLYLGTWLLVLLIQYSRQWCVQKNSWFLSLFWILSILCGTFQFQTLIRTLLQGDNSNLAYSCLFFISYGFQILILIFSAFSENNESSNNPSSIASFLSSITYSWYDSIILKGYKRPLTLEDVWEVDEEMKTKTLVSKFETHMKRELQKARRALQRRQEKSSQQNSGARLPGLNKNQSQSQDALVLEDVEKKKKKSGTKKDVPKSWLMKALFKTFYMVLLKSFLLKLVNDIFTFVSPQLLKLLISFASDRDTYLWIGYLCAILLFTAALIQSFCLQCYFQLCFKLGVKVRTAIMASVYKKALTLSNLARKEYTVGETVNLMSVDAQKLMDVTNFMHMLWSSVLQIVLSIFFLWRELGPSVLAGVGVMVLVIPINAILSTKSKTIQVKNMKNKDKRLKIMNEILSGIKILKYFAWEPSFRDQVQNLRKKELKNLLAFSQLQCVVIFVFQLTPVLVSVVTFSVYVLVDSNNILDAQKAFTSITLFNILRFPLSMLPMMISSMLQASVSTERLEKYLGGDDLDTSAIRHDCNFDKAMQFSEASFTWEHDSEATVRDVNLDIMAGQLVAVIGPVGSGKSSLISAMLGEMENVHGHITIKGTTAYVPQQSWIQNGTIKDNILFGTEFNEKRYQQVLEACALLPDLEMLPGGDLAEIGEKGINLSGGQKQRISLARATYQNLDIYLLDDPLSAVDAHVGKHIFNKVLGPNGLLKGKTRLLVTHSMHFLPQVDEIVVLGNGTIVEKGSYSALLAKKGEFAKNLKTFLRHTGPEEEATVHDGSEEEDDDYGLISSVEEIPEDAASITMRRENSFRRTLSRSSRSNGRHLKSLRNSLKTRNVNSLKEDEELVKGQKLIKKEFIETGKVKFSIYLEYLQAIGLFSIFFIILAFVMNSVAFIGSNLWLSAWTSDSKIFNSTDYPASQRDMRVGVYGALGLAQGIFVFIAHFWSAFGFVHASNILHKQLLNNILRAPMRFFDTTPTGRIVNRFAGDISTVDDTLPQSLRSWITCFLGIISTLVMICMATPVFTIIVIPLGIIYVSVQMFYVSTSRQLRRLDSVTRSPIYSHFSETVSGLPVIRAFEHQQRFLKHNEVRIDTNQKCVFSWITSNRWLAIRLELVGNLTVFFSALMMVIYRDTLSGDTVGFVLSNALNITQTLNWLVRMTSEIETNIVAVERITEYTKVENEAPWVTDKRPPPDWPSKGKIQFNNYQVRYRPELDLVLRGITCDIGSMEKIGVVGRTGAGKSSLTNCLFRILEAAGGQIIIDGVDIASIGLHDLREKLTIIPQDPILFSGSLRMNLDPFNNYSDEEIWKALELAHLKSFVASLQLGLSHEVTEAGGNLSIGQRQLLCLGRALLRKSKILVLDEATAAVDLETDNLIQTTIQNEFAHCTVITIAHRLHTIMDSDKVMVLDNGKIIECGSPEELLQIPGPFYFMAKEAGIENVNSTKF
# Assay: Transporter susceptibility and inhibitory activity, MRP2
# Type: in vitro ADME
# Conditions: data not shown
row,Structure (SMILES),substrate or inhibitor of MRP2 (in words)
1,"O=S(=O)(c1cc(F)c(O)c2ncccc12)N1CCCC1 [Compound 28, 7-Fluoro-5-(pyrrolidin-1-ylsulfonyl)quinolin-8-ol]",not found to be a substrate or an inhibitor

# Tested on: rat hepatocytes
# Assay: Hepatocyte stability
# Type: in vitro ADME
# Conditions: not given
Structure (SMILES),Hepatocyte Stability (Rat) [μL/min/10^6 cells],metabolic stability / clearance in rat hepatocytes (in words)
"O=S(=O)(c1cc(Cl)c(O)c2ncccc12)C1CCCC1 [Compound 26, 7-Chloro-5-(cyclopentylsulfonyl)quinolin-8-ol]",18,
"O=S(=O)(c1cc(F)c(O)c2ncccc12)C1CCCC1 [Compound 25, 5-(Cyclopentylsulfonyl)-7-fluoroquinolin-8-ol]",19,
"O=S(=O)(c1ccc(C(F)(F)F)cc1)c1cc(F)c(O)c2ncccc12 [Compound 18, 7-Fluoro-5-((4-(trifluoromethyl)phenyl)sulfonyl)quinolin-8-ol]",12,
"O=S(=O)(c1ccc(O)c2ncccc12)N1CCCC1 [Compound 12, 5-(Pyrrolidin-1-ylsulfonyl)quinoline-8-ol]",177,Poor metabolic stability
"O=S(=O)(c1cc(F)c(O)c2ncccc12)N1CCCC1 [Compound 28, 7-Fluoro-5-(pyrrolidin-1-ylsulfonyl)quinolin-8-ol]",21,
"CCS(=O)(=O)c1ccc(O)c2ncccc12 [Compound 15, 5-(Ethylsulfonyl)quinoline-8-ol]",39,high hepatocyte clearance
"O=S(=O)(c1ccc(O)c2ncccc12)N1CCC(c2ccc(F)cc2)C1 (centres unmarked) [Compound 13, 5-((3-(4-Fluorophenyl)pyrrolidin-1-yl)sulfonyl)quinoline-8-ol]",,Poor metabolic stability
"O=S(=O)(c1ccc(C(F)(F)F)cc1)c1ccc(O)c2ncccc12 [Compound 17, 5-((4-(Trifluoromethyl)phenyl)sulfonyl)quinolin-8-ol]",46,high hepatocyte clearance
"Cc1ccc(S(=O)(=O)c2cc(F)c(O)c3ncccc23)cc1 [Compound 21, 7-Fluoro-5-tosylquinolin-8-ol]",36,
"O=S(=O)(c1ccc(F)cc1)c1cc(F)c(O)c2ncccc12 [Compound 20, 7-Fluoro-5-((4-fluorophenyl)sulfonyl)quinolin-8-ol]",15,
"Cc1cc(S(=O)(=O)N2CCCC2)c2cccnc2c1O [Compound 30, 7-Methyl-5-(pyrrolidin-1-ylsulfonyl)quinolin-8-ol]",103,no impact on clearance
"O=S(=O)(c1ccc(F)cc1)c1cc(Cl)c(O)c2ncccc12 [Compound 19, 7-Chloro-5-((4-fluorophenyl)sulfonyl)quinolin-8-ol]",4,
"Cc1ccc(S(=O)(=O)c2cc(Cl)c(O)c3ncccc23)cc1 [Compound 22, 7-Chloro-5-tosylquinolin-8-ol]",78,
"O=S(=O)(c1ccc(O)c2ncccc12)N1CCCC1Cc1ccccc1 (centres unmarked) [Compound 16, 5-((2-Benzylpyrrolidin-1-yl)sulfonyl)quinoline-8-ol]",228,high hepatocyte clearance
"O=S(=O)(c1cc(Cl)c(O)c2ncccc12)N1CCCC1 [Compound 29, 7-Chloro-5-(pyrrolidin-1-ylsulfonyl)quinolin-8-ol]",14,

# Molecular target: T1, Human MB-COMT (Homo sapiens, UniProt P21964)
# T1 sequence (P21964 1-271): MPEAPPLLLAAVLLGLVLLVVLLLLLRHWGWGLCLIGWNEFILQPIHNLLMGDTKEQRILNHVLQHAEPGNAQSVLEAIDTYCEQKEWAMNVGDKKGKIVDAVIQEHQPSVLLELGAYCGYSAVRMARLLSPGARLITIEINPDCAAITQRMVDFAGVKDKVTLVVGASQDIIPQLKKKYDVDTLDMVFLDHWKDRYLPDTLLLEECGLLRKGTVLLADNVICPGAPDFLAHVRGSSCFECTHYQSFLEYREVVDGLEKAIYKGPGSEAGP
# Assay: MTase Glo Methyltransferase assay, MB-COMT
# Type: biochemical
# Conditions: not given
row,Structure (SMILES),MB-COMT inhibition / potency (in words)
1,"Cc1ccc(S(=O)(=O)c2cc(Br)c(O)c3ncccc23)cc1 [Compound 23, 7-Bromo-5-tosylquinolin-8-ol]",reduced MB-COMT potency
2,"Cc1cc(S(=O)(=O)N2CCCC2)c2cccnc2c1O [Compound 30, 7-Methyl-5-(pyrrolidin-1-ylsulfonyl)quinolin-8-ol]",tolerated
3,"COc1ccc(S(=O)(=O)N2CCCC2)c2cccnc12 [Compound 14, 8-Methoxy-5-(pyrrolidin-1-yulsulfonyl)quinoline]",no appreciable inhibition of MB-COMT
4,"Oc1cccc2cccnc12 [Compound 4, 8-hydroxyquinoline, reference compound]",abolished MB-COMT inhibition

# Tested on: not given
# Assay: not given
# Conditions: cited from earlier work
# Remark: another data set of the same source
row,Structure (SMILES),hepatic toxicity (in words)
1,"Cc1ccc(C(=O)c2cc(O)c(O)c([N+](=O)[O-])c2)cc1 [Compound 1, tolcapone, reference compound]",associated with hepatic toxicity

# Tested on: dopamine metabolites HVA and DOPAC in rat CSF (COMT)
# Assay: Rat biomarker assay: HVA and DOPAC in CSF
# Type: in vivo
# Conditions: 4 hours after 10 mpk oral
row,Structure (SMILES),"HVA decrease, significance versus vehicle (in words)"
1,"O=S(=O)(c1cc(F)c(O)c2ncccc12)C1CCCC1 [Compound 25, 5-(Cyclopentylsulfonyl)-7-fluoroquinolin-8-ol]",statistically significant difference
2,"O=S(=O)(c1cc(F)c(O)c2ncccc12)N1CCCC1 [Compound 28, 7-Fluoro-5-(pyrrolidin-1-ylsulfonyl)quinolin-8-ol]",statistically significant difference

# Molecular target: T2, BCRP (Homo sapiens, UniProt Q9UNQ0)
# T2 sequence (Q9UNQ0 1-655): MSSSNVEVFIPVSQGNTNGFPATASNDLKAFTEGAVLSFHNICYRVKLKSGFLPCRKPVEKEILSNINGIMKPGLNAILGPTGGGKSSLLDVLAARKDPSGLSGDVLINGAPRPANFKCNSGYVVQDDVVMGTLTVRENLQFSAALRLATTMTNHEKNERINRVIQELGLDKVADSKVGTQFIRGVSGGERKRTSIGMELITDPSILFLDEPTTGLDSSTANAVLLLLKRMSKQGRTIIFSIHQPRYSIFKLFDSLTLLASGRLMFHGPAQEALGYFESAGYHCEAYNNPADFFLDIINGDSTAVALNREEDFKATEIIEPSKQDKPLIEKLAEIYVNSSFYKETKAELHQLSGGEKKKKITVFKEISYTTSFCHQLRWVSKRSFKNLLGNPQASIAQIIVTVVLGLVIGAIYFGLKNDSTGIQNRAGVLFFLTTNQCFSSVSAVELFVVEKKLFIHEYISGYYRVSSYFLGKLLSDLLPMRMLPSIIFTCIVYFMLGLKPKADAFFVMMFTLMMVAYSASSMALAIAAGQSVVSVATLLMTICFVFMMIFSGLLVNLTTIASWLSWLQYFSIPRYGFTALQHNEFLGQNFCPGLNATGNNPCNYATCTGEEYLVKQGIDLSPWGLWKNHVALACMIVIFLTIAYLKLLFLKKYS
# Assay: Transporter susceptibility and inhibitory activity, BCRP
# Type: in vitro ADME
# Conditions: data not shown
row,Structure (SMILES),substrate or inhibitor of BCRP (in words)
1,"O=S(=O)(c1cc(F)c(O)c2ncccc12)N1CCCC1 [Compound 28, 7-Fluoro-5-(pyrrolidin-1-ylsulfonyl)quinolin-8-ol]",not found to be a substrate or an inhibitor

# Tested on: not listed separately
# Assay: Rat biomarker assay: inhibitor concentrations in plasma, brain and CSF
# Type: in vivo
# Conditions: 4 hours after 15mpk ip
Structure (SMILES),CSF,Free Brain
"Cc1ccc(C(=O)c2cc(O)c(O)c([N+](=O)[O-])c2)cc1 [Compound 1, tolcapone, reference compound]",BLQ,BLQ

# Same assay, conditions: male, Sprague Dawley, CSF, oral, 10 mg/kg, Free CSF, 4 hours after 10mg/kg oral dose, corrected for non-specific binding to CSF
row,Structure (SMILES),concentration at 4 h [nM]
1,"O=S(=O)(c1cc(F)c(O)c2ncccc12)C1CCCC1 [Compound 25, 5-(Cyclopentylsulfonyl)-7-fluoroquinolin-8-ol]",139
2,"O=S(=O)(c1cc(F)c(O)c2ncccc12)N1CCCC1 [Compound 28, 7-Fluoro-5-(pyrrolidin-1-ylsulfonyl)quinolin-8-ol]",77
3,"O=S(=O)(c1ccc(F)cc1)c1cc(F)c(O)c2ncccc12 [Compound 20, 7-Fluoro-5-((4-fluorophenyl)sulfonyl)quinolin-8-ol]",59
